Screening data (PubChem)
proCasp3 act: activators of human procaspase-3 | hit rate 0.11% among 330,000 | activation, % at 8.5 µM | recombinant procaspase-3 D3A, Ac-DEVD-pNA absorbance 405 nm | AID 463141 | P42574;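 active = activation above the mean of all tested compounds plus 3 SD, cut at about 21% in these data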;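 note: 0% = DMSO alone and 100% = DMSO wells spiked with extra 5 µM PC-3 D3A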
Target sequence (P42574 whole entry D9A/D28A/D175A): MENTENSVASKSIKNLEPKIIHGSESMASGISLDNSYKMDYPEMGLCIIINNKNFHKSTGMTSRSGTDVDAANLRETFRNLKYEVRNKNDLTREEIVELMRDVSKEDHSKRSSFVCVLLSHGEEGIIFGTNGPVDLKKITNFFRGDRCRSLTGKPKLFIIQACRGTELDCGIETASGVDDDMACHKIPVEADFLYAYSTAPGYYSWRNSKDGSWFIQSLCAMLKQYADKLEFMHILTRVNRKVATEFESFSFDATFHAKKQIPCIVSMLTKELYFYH
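Technique: 405 nm absorbance of p-nitroaniline, reads at 0 and 120 min; Test system: Procaspase-3 D3A mutant; Incubation: 1 h enzyme-compound preincubation, then 2 h substrate reaction, 25 °C; Repeats: singlicate, each compound tested once; Benchmarks: low control DMSO wells, high control DMSO plus 5 µM PC-3 D3A.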
PLC-gamma1 inh: PLC-gamma1 (human) inhibition, primary screen | inhibition, % at 12.2 µM | hit rate 0.84% among 370,000 | purified PLC-gamma1, fluorogenic substrate, fluorescence | P19174; in the data active = inhibition above about 9.5%
procasp7 counter: counter-screen for procaspase-3 activators: activators of human procaspase-7. P55210. recombinant procaspase-7, Ac-DEVD-pNA absorbance 405 nm; D23A/D198A/D206A triple mutant, cannot self-cleave; scale: DMSO 0, 5 µM enzyme 100. activation, % at 8.5 µM. hit rate 0.093% among 330,000. AID 463210;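 active = percent activation above the screen-wide mean plus 3 SD, cut at about 25% in these data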
Target sequence (P55210 whole entry D23A/D198A/D206A): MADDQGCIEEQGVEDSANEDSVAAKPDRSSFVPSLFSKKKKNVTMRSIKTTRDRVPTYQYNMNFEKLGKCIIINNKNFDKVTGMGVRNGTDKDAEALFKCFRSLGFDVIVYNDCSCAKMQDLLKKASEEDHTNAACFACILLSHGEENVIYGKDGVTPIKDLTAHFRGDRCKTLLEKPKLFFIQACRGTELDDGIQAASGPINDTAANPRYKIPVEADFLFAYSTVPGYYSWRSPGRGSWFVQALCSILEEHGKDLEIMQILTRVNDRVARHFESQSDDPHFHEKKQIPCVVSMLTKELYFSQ
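Assay system: Uncleavable procaspase-7 mutant enzyme; Input: 2 µM procaspase-7 mutant as dispensed; Also added: DEVD-pNA substrate; Medium: Zinc-free HEPES pH 7.4 with 300 mM NaCl, 0.01% Triton X-100; Timing: 1 h compound preincubation, 2 h substrate cleavage, 25 °C; Measured by: Epi-absorbance of released pNA at 405 nm, two timepoints.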
HGIII-sPLA2 inh: Inhibits HGIII-sPLA2 liposome hydrolysis, primary screen; Q9NZ20; QFRET BODIPY PC-A2 liposome hydrolysis, fluorescence; inhibition, % at 12.2 µM; hit rate 0.56% among 370,000;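 active = inhibition above mean plus 3 SD of compounds lying within the high and low control bounds, cut at about 19% in these data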;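 note: 0% = median of test compound wells and 100% = no enzyme DMSO wells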
PLC-beta3 inh: PLC-beta3 (human) inhibition, primary screen; hit rate 0.18% among 370,000; Q01970; inhibition, % at 12.2 µM; Purified PLC-beta3, fluorogenic substrate, fluorescence; in the data active = inhibition above about 11%;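 note: 0% = median of compound wells on plate and 100% = full blocker control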
Arrestin-AP2 inh: inhibitors of human beta-arrestin and AP2 interaction; FITC-arrestin peptide / GST-AP2 beads, flow cytometry; AP2 beta2 appendage carries R879A mutation; inhibition, % at 10 µM; hit rate 0.31% among 340,000; AID 504490;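 active = inhibition above a set limit, near 3 SD of compounds lacking own fluorescence, cut at about 54% in these data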;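 note: plate controls were DMSO wells for no effect and 5 µM unlabelled arrestin peptide for full effect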
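System: GST-tagged AP2 beta2-adaptin appendage (R879A) on 4 µm glutathione beads / Reagent: FITC-arrestin peptide, 50 nM / Detection: HyperCyt-sampled flow cytometry, FL1 channel, ex 488/em 535 nm / Timing: 12 min plus 1 h, RT / Buffer or medium: PBS plus Tween 20 (0.05%) and BSA (0.1%)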
sPLA2 confirm: human GIII-sPLA2 inhibition, confirmation. shares compounds with HGIII-sPLA2 inh. recombinant hGIII-sPLA2, BODIPY PC-A2 QFRET fluorescence. inhibition, % at 12.2 µM. hit rate 34% among 2,000. AID 743280;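 active = mean inhibition across triplicates above the hit cutoff set in the earlier primary screen, cut at about 19% in these data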;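 note: 0% = enzyme with DMSO and 100% = DMSO wells lacking enzyme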
BODIPY interf: 535nm fluorescence interference, HGIII-sPLA2 counter-screen. shares compounds with HGIII-sPLA2 inh. BODIPY FL product fluorescence interference, QFRET. inhibition, % at 12.2 µM. hit rate 8.5% among 2,000. AID 743282;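 active = average inhibition above the solvent-only control mean plus 3 SD, cut at about 6% in these data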;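 note: 0% = DMSO with substrate plus product and 100% = DMSO with substrate alone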
535nm interf DR: counter-screen for HGIII-sPLA2 inhibitors: 535nm fluorescence interference, dose response; IC50, µM; shares compounds with HGIII-sPLA2 inh; AID 743455; 240 tested, under 10 active; BODIPY FL product fluorescence interference, cell-free;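 active = IC50 at or below 10 µM; inactive = IC50 above 10 µM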
* hit, by the source's call; . = no result given. Hits are enriched below; roughly 1.9% of the tested compounds scored in any of these assays.

SMILES	proCasp3 act	PLC-gamma1 inh	procasp7 counter	HGIII-sPLA2 inh	PLC-beta3 inh	Arrestin-AP2 inh	sPLA2 confirm	BODIPY interf	others
Cc1ccc(O)c(NC(=S)NC(=O)C(C)C)c1	-4	8	-16	21*	7	-10	11	-5
S=c1[nH]nc(COc2ccccc2)n1/N=C/c1ccco1	-1	-3	-9	10	-3	-4	.	.
Cc1cccc(C)c1NC(=O)c1cccc2c1-c1ccccc1C2=O	-11	1	8	22*	-2	9	4	-5
CCCCn1c(-c2cccnc2)n[nH]c1=S	-7	-3	3	22*	-1	-9	9	-5
CN(c1ccccc1)c1cc(=O)[nH]c(=O)[nH]1	1	-5	-6	28*	-5	9	-1	-3
COc1ccc(S(=O)(=O)N2CCCc3nc(C)c(C)cc32)cc1	.	1	.	0	-3	.	.	.
CS(=O)(=O)N1CCN(c2nc3ccc(Cl)cc3s2)CC1	1	8	5	23*	-6	30	-3	-7
O=C1NC[C@@H](CCCCN2CCN(CC3CCCCC3)C(=O)C2=O)N(CCC2CCCCC2)C1=O	.	-1	.	-5	3	.	.	.
COC(=O)c1ccccc1NC(=O)c1cn(-c2ccc(C)c(C)c2)c(=O)c2ccccc12	2	1	3	1	4	15	.	.
O=c1c2cc(Br)ccc2[nH]c(=S)n1Cc1cccnc1	3	2	7	7	1	-2	.	.
CC(C)Cc1c2c([nH]c(=S)c1C#N)CCCC2	2	-1	5	20*	-4	9	30*	2	535nm interf DR=>122
O=C(Nc1ccccc1)C1C2CCCCC21 (stereo not given)	-2	0	3	-4	-4	7	.	.
COc1ccccc1NC(=S)NNC(=O)c1nn(C)cc1Cl	5	-3	3	31*	1	27	38*	3	535nm interf DR=>122
CC1(C)CC2C1CCC1(O)CC2(C)CCC1N(O)c1ccc(C(=O)NCCO)cn1 (stereo not given)	-10	1	-27	21*	-4	-3	24*	-7
CCOC(=O)C1CCN(C(=O)C(C)(C)NC(=O)Nc2ccc(N(C)C)cc2)CC1	.	-1	.	5	0	.	.	.
N#Cc1ccc(/C=C2\CC3(OC(=O)c4ccco4)CCCN2C3)cc1 (stereo not given)	.	-2	.	2	-4	.	.	.
CC(=O)C1C(c2ccc(C)cc2)c2c(n[nH]c2C)CC1(C)O (stereo not given)	-10	4	9	-1	4	9	.	.
CC(Oc1ccc(Cl)cc1)C(=O)NNC(=S)NC(=O)c1ccco1 (stereo not given)	-12	0	-11	28*	-2	18	36*	-1	535nm interf DR=>122
Cc1ccc(C)c(N2CN(Cc3cccnc3)CNC2=S)c1	-2	0	2	20*	0	-4	3	-1
CN(C)N1C(N)=C(C#N)C(c2cccc([N+](=O)[O-])c2)C2=C1CC(C)(C)CC2=O (stereo not given)	.	1	.	20*	-4	-3	0	-6
COc1ccc(Br)cc1S(=O)(=O)NCCCN1CCOCC1	-4	1	-3	3	-2	-1	.	.
CCCC[n+]1ccn(-c2nc3ccccc3nc2[N-]S(=O)(=O)c2ccc(Br)cc2)c1	10	-18	7	21*	-31	-1	0	-12
CCOc1cc(C(=O)NC)cc(OCC)c1OCC	-2	6	13	20*	-2	4	-5	-7
CC1(C)Oc2ccc(C#N)cc2[C@@H](N2CCCC2=O)[C@@H]1O	-3	1	2	21*	0	3	-3	-1
O=C(Nc1ncc2c(n1)CC(c1ccccc1)CC2=O)c1ccco1 (stereo not given)	-3	-1	1	-5	-1	2	.	.
SMILES	proCasp3 act	PLC-gamma1 inh	procasp7 counter	HGIII-sPLA2 inh	PLC-beta3 inh	Arrestin-AP2 inh	sPLA2 confirm	BODIPY interf	others
O=C1CC(N2CCN(c3ccc(F)cc3)CC2)C(=O)N1Cc1ccccc1 (stereo not given)	2	-2	-14	8	1	17	.	.
CCCn1c(=O)c2ccccc2n2c(SCCOc3ccc(C)cc3)nnc12	1	2	5	19*	-2	1	10	-14
CCOc1ccc(CSC(=N)N)cc1Cl	-15	2	12	26*	-5	-12	8	-8
COc1ccc(NC(=O)c2ccccc2NC(=O)COc2ccccc2)cc1	0	4	0	6	3	-19	.	.
S=c1[nH]nc(-c2ccccc2Br)n1Cc1ccccc1	-28	0	-23	26*	-6	12	19	0
COc1ccccc1C(=O)N(Cc1ccccn1)CC1CCCO1 (stereo not given)	.	1	.	4	5	.	.	.
Cc1ccc(CNC(=O)CSc2nc3[nH]ncc3c(=O)[nH]2)cc1	-1	-3	-3	19*	1	0	-2	-5
CCOc1ccc(OCC)c(NC(=O)CCCN2C(=S)NC(C)(C)CC2C)c1 (stereo not given)	-9	2	3	25*	2	32	24*	-13
COc1ccc(CN2CN3Cc4ccccc4C3CS2(=O)=O)cc1 (stereo not given)	.	-5	.	0	-7	.	.	.
CNc1cccc(-c2ccc(C(C)=O)s2)n1	.	-215	.	-5	-270	.	.	.
S=C(/N=c1/sccn1Cc1ccccc1)NC1CC1	-14	-2	-22	20*	-10	0	18	-6
CC(=O)Nc1ccc(-c2csc(NNC(=O)c3ccc(C)cc3)n2)cc1	-3	-21	-8	30*	-26	-13	23*	-1
Cc1cc(C)c(S(=O)(=O)/N=C2\C=C(Nc3ccc(C(=O)O)cc3)C(=O)c3ccccc32)c(C)c1	-7	4	-13	-13	-4	45	.	.
O=C(NNC(=O)c1cc(-c2ccncc2)nc2ccccc12)c1ccccc1O	13	-5	5	7	-3	-2	.	.
CC1(C)Cc2ccccc2-c2nnnn21	-7	1	-3	23*	-4	-13	5	-3
O=C(N[C@@H](Cc1cccnc1)C(=O)N1CCC[C@H]1C(=O)NCCc1ccccc1Cl)c1ccc(Cl)cc1Cl	.	1	.	1	4	.	.	.
